Measured values as given in ChEMBL document CHEMBL1121790, “Proposed dopaminergic pharmacophore of lergotrile, pergolide, and related ergot alkaloid derivatives” (1981).
Active and inactive are the calls of the source. The rule behind the calls is not given here.

What was measured:
Felis catus [1] = test: Compound was tested for percentage decrease in mean arterial blood pressure at 300 mg/kg in anaesthetized cat; format: functional, Artery
Procedure, shortened: (§1)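 Pentobarbital sodium (30 mg/kg, intrathorax) anaesthetised cats; arterial pressure from right femoral artery via pressure transducer. Compound given iv, doses spaced 0.48 log units. Change in mean arterial pressure (increase, i.e. transient primary pressor phase, and decrease) and in resting heart rate expressed as % of resting control; resting pressure (mmHg) and heart rate (beats/min) also recorded.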

Felis catus [2] = test: Compound was tested for percentage decrease in heart rate at 30 mg/kg in anaesthetized cat; format: functional; procedure, shortened: as §1
Felis catus [3] = test: Compound was tested for percentage decrease in heart rate at […] in anaesthetized cat (resting heart rate (beats/min)); format: functional; procedure, shortened: as §1
Felis catus [4] = test: Compound was tested for inhibitory effect reversed by haloperidol (100 ug/kg) at […] in anaesthetized cat; Yes; format: functional, organism-based
Procedure, shortened: (§2)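 Cats anaesthetised with pentobarbital sodium (30 mg/kg, intrathorax); arterial pressure recorded from right femoral artery. Postganglionic cardioaccelerator nerve stimulated at 2 Hz, 5 ms pulses, supramaximal voltage, 20-30 s trains. After stable controls, compound given iv in doses spaced 0.48 log units; inhibition of stimulation-induced tachycardia measured. Haloperidol 100 μg iv at end, inhibition redetermined. ID50 by probit analysis.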

Felis catus [5] = test: Compound was tested for neuronal inhibition of postganglionic cardio accelerator nerve stimulation in anaesthetized cat at 2 Hz frequency at 100 mg/kg; format: functional; details: Heart; procedure, shortened: as §2
Felis catus [6] = test: Compound was tested for percentage decrease in mean arterial blood pressure at 100 mg/kg in anaesthetized cat (resting mean arterial pressure (mmHg)); format: functional, Artery; procedure, shortened: as §1
Felis catus [7] = test: Compound was tested for percentage decrease in mean arterial blood pressure at 30 mg/kg in anaesthetized cat; format: functional, Artery; procedure, shortened: as §1
Felis catus [8] = test: Sympathetic neuronal inhibiting activity in anaesthetized cat 30 at mg/kg; 0.12-0.33; format: functional; details: Sympathetic neuron, read-out: ID50 (the source's name); procedure, shortened: as §2
Felis catus [9] = test: Compound was tested for percentage increase in mean arterial blood pressure at 30 mg/kg in anaesthetized cat; format: functional, Artery; procedure, shortened: as §1
Felis catus [10] = test: Compound was tested for percentage increase in mean arterial blood pressure at 300 mg/kg in anaesthetized cat; format: functional, Artery; procedure, shortened: as §1
Felis catus [11] = test: Potency relative to apomorphine at […] in anaesthetized cat; 0.07-0.33; format: functional
Felis catus [12] = test: Compound was tested for percentage increase in mean arterial blood pressure at 100 mg/kg in anaesthetized cat; format: functional, Artery; procedure, shortened: as §1
Felis catus [13] = test: Compound was tested for percentage decrease in heart rate at 300 mg/kg in anaesthetized cat; format: functional; procedure, shortened: as §1
Felis catus [14] = test: Compound was tested for neuronal inhibition of postganglionic cardio accelerator nerve stimulation in anaesthetized cat at 2 Hz frequency at 30 mg/kg; format: functional; details: Heart; procedure, shortened: as §2
Felis catus [15] = test: Compound was tested for neuronal inhibition of postganglionic cardio accelerator nerve stimulation in anaesthetized cat at 2 Hz frequency at 300 mg/kg; format: functional; details: Heart; procedure, shortened: as §2
Felis catus [16] = test: Potency relative to apomorphine at 30 mg/kg in anaesthetized cat; format: functional
Felis catus [17] = test: Compound was tested for percentage decrease in mean arterial blood pressure at 100 mg/kg in anaesthetized cat; format: functional, Artery; procedure, shortened: as §1
Felis catus [18] = test: Sympathetic neuronal inhibiting activity in anaesthetized cat at 30 mg/kg; format: functional; details: Sympathetic neuron, read-out: ID50 (the source's name); procedure, shortened: as §2
Felis catus [19] = test: Compound was tested for percentage decrease in heart rate at 100 mg/kg in anaesthetized cat; format: functional; procedure, shortened: as §1
Felis catus [20] = test: Compound was tested for percentage increase in mean arterial blood pressure at 10 mg/kg in anaesthetized cat; format: functional, Artery; procedure, shortened: as §1
Felis catus [21] = test: Compound was tested for percentage decrease in heart rate at 10 mg/kg in anaesthetized cat; format: functional; procedure, shortened: as §1
Felis catus [22] = test: Compound was tested for percentage decrease in mean arterial blood pressure at 10 mg/kg in anaesthetized cat (resting mean arterial pressure (mmHg)); format: functional, Artery; procedure, shortened: as §1
Felis catus [23] = test: Compound was tested for percentage decrease in mean arterial blood pressure at 3 mg/kg in anaesthetized cat; format: functional, Artery; procedure, shortened: as §1
Felis catus [24] = test: Compound was tested for neuronal inhibition of postganglionic cardio accelerator nerve stimulation in anaesthetized cat at 2 Hz frequency at 10 mg/kg; format: functional; details: Heart; procedure, shortened: as §2
Felis catus [25] = test: Compound was tested for percentage decrease in heart rate at 3 mg/kg in anaesthetized cat; format: functional; procedure, shortened: as §1
Felis catus [26] = test: Compound was tested for neuronal inhibition of postganglionic cardio accelerator nerve stimulation in anaesthetized cat at 2 Hz frequency at 3 mg/kg; format: functional; details: Heart; procedure, shortened: as §2
Felis catus [27] = test: Compound was tested for inhibitory effect reversed by haloperidol (100 ug/kg) at 3 mg/kg in anaesthetized cat; yes; format: functional, organism-based; parameters: dose 3 mg/kg
Procedure, shortened: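 Pentobarbital sodium (30 mg/kg) anaesthetised cats; arterial pressure recorded from the right femoral artery. Postganglionic cardioaccelerator nerve stimulated at 2 Hz with 5 ms pulses at supramaximal voltage, in 20-30 s trains. After stable controls, compound was given iv in doses spaced at 0.48 log intervals. Haloperidol (100 μg/kg iv) was then given and inhibition of nerve-evoked tachycardia redetermined.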

Felis catus [28] = test: Compound was tested for percentage increase in mean arterial blood pressure at 3 mg/kg in anaesthetized cat; format: functional, Artery; procedure, shortened: as §1
Felis catus [29] = test: Potency relative to apomorphine at 3 mg/kg in anaesthetized cat; format: functional
Felis catus [30] = test: Sympathetic neuronal inhibiting activity in anaesthetized cat 3 at mg/kg; format: functional; details: Sympathetic neuron, read-out: ID50 (the source's name); procedure, shortened: as §2

SMILES | Decrease (Felis catus [1]) [%] | Decrease (Felis catus [2]) [%] | Inhibitory effect (Felis catus [4]) | inhibition in vivo at 100 mg/kg (Felis catus [5]) [%] | Decrease (Felis catus [7]) [%] | Increase (Felis catus [9]) [%] | Decrease (Felis catus [13]) [%] | inhibition in vivo at 30 mg/kg (Felis catus [14]) [%] | inhibition in vivo at 300 mg/kg (Felis catus [15]) [%] | further results
CNCCc1cccc2[nH]ccc12 | 10 | 7 | Yes | 60 | 11 | 6 | 10 | 29 | 77 | Decrease (Felis catus [3]): 12%; Decrease (Felis catus [6]): 18%; ED50 (Felis catus [8]): 0.22 µmol/kg; Increase (Felis catus [10]): 41%; Ratio (Felis catus [11]): 0.14; Increase (Felis catus [12]): 16%
CN1C[C@H](CC#N)C[C@@H]2c3cccc4[nH]c(Cl)c(c34)C[C@H]21 [LERGOTRILE] | 38 | 11 | Yes | 57 | 22 | – | 12 | 21 | 69 | Ratio (Felis catus [16]): 0.08; Decrease (Felis catus [17]): 34%; ED50 (Felis catus [18]): 0.27 µmol/kg; Decrease (Felis catus [19]): 10%
CCCN1C[C@H](CSC)C[C@@H]2c3cccc4[nH]cc(c34)C[C@H]21 [PERGOLIDE] | – | 80 | – | – | 6 | 52 | – | 80 | – | Increase (Felis catus [20]): 15%; Decrease (Felis catus [21]): 59%; Decrease (Felis catus [22]): 8%; Decrease (Felis catus [23]): 5%; inhibition in vivo at 10 mg/kg (Felis catus [24]): 59%; Decrease (Felis catus [25]): 23%; inhibition in vivo at 3 mg/kg (Felis catus [26]): 23%; Inhibitory effect (Felis catus [27]): Active; Increase (Felis catus [28]): 5%; Ratio (Felis catus [29]): 1.13; ED50 (Felis catus [30]): 0.02 µmol/kg
